T cell HTS – T cell immune modulators affecting CD8 T cell-vesicle binding. AID 2052. 330,000 tested, 0.068% active. 2C CD8+ T cell-vesicle binding, flow cytometry; stronger effect = lower value. response (vesicle binding), % at 7 µM;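 active = response, share of CD8 T cells binding vesicles, and their 90th percentile fluorescence all below set limits, cut at about 80% in these data, passing the limit was not always enough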;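 note: values below 100% mean blocked vesicle binding to the CD8+ T cells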
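Read-out – percent CD8+ FL2 mean versus row control · System – murine 2C transgenic CD8+ T lymphocytes · Times – 1.5 h cell–vesicle binding at 37 °C, then 20 min icy labelling · Control set – naked vesicles low, QL9 vesicles with vehicle high · Detection – cytometric PE anti-B7-1 and Alexa647 anti-CD8 signals after 1% paraformaldehyde fixation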
Mot1-301 SUMO – blocks SUMOylation pathway, rescuing yeast Mot1-301 growth. S. cerevisiae Mot1-301 growth rescue, ATP luminescence, 38.5C; percent above DMSO median, 100 means doubled. growth rescue, % at 18.8 µM. 320,000 tested, 1% active;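 active = every valid replicate shows activation above 250% relative to neutral control wells; inactive = the rest, any valid replicate at or below 250%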;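 note: OY570 slx delta 5 strain wells were the positive control but not used for scaling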
GASC-1 inh – human JMJD2C demethylase inhibition. GST-JMJD2C(1-420) H3K9me3 demethylation, DELFIA europium. inhibition, % at 2.35 µM. 330,000 tested, 0.069% active;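 active = more than half of a compound's replicate wells show inhibition beyond 50%, single wells judged on their own value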;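 note: signal counts dimethyl H3K9 product captured on neutravidin plate; 0% = median of DMSO wells and 100% = 0.3 times that DMSO median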
Target sequence (Q9H3R0 1-420 limits assumed): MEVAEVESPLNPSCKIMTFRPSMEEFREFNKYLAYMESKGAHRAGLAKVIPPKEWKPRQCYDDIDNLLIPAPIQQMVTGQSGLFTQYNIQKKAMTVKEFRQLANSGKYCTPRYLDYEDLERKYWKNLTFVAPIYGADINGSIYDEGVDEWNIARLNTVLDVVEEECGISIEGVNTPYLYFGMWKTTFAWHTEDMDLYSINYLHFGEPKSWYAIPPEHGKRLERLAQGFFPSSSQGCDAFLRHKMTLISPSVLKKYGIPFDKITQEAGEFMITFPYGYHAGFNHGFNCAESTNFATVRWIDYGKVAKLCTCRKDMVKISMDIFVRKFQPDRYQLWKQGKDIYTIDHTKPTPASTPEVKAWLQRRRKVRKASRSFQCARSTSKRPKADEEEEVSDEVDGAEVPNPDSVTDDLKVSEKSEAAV
HIF activator – HIF pathway transcriptional activation. U2OS HRE-luciferase reporter, luminescence; normalized: DMSO 0%, desferrioxamine 100%. activation, % at 7.5 µM (by protocol). 300,000 tested, 0.32% active. AID 1910;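 active = mean activation of at least 10% of the iron chelator positive control signal, with at least half of replicates also reaching 10%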
Numbers without * were called inactive; i = inactive; · = no result shown; + = active, no number. Only some compounds are listed: those with a hit (about 1.4% of all), similar ones and a draw of the others.

SMILES | T cell HTS | Mot1-301 SUMO | GASC-1 inh | HIF activator
Oc1c(C(Nc2nccs2)c2ccc(C(F)(F)F)cc2)ccc2cccnc12 (centres undefined) | · | · | 19.3 | 58.4*
COc1ccc(N(C(=O)CCl)C(C(=O)NCCc2ccccc2)c2cccs2)cc1Cl (centres undefined) | 121.6 | 263.6* | 10.8 | -5.1
CCOC(=O)c1ccccc1NC(=O)C1CC(=O)N(c2ccccc2)C1 (centres undefined) | 210.3 | -1.6 | -8.4 | 0.0
CC(=O)Nc1ccc(Nc2nc(C)c([N+](=O)[O-])c(Nc3ccc(NC(C)=O)cc3)n2)cc1 | 134.5 | 9.0 | 8.8 | 468.7*
CC(C)CCn1c(O)c(N=NC(=O)c2ccco2)c2ccccc21 | 394.0 | 552.7* | 5.6 | -0.2
Nc1nnc(SCCOc2ccccc2)s1 | 419.7 | -7.5 | 2.8 | 0.5
Cn1cccc1C(=O)NC(=O)COC(=O)c1cc(S(=O)(=O)N2CCCCC2)ccc1Cl | 187.0 | 79.5 | 23.1 | 46.0*
Cc1cccc2cc(CN(Cc3ccccc3)C(=O)N(C)C)c(=O)[nH]c12 | 697.6 | 4.8 | -3.1 | 0.7
COc1ccc(O)c(/C=N/NC(=O)c2cccc(N3CCCC3=O)c2)c1 | 593.2 | -9.0 | 1.9 | 6.7
CN(C)c1nc(-c2ccccn2)nnc1-c1ccccc1 | 151.8 | -17.0 | -8.1 | 105.3*
CN(C)CCCNc1oc(-c2ccccc2Cl)nc1S(=O)(=O)c1ccc(F)cc1 | i | 5.7 | 4.5 | 0.0
CC[C@]12c3[nH]c4ccccc4c3CCN1C(=O)C(CC(=O)NCCCN(C)C)C[C@@H]2C(=O)N1CCN(C(=O)C2CC2)CC1 (some centres undefined) | 378.6 | -14.5 | 7.7 | ·
CCOC(=O)N1CCN(C(=O)c2ccc(Cn3c(=S)[nH]c4cc(OCC)c(OCC)cc4c3=O)cc2)CC1 | 151.0 | -5.1 | -3.9 | 18.3*
O=c1c(O)c(-c2ccccc2)oc2cc(O)cc(O)c12 | 248.1 | · | · | ·
COc1ccc(OC)c(Cc2nnc(CCC(=O)NC3CCCCC3)o2)c1 | 483.2 | -11.0 | 4.6 | 0.8
CCN1C(=O)C(C(=O)Nc2ccc(OC)cc2)C2CC1(C)Oc1ccccc12 (centres undefined) | 248.8 | · | 54.2* | 1.3
CC(=O)c1cccc(NC(=O)c2cccc(NC(=O)c3ccco3)c2)c1 | 275.7 | 17.7 | -0.1 | -0.7
COc1cc(C(C(=O)NC2CCCCC2)N(C(=O)Cc2c[nH]c3ccccc23)c2ccccc2C)cc(OC)c1OC (centres undefined) | 327.6 | -4.2 | 14.4 | -0.2
Cc1c(C(=O)N2CCC(C(N)=O)CC2)oc2ccc(Br)cc12 | 995.5 | 249.4 | -5.1 | 2.4
COc1ccc(NC(=O)N(C)C[C@H]2Oc3c(NC(=O)c4nc5ccccc5s4)cccc3C(=O)N([C@@H](C)CO)C[C@H]2C)cc1 | 226.5 | 6.1 | 0.2 | ·
CC(C)[C@H](NS(=O)(=O)c1ccccc1)C(=O)OCC(=O)N1N=C(c2ccc(Cl)cc2)CC1c1ccco1 (some centres undefined) | 448.4 | -10.0 | 2.6 | -0.3
O=c1c(O)c(-c2cc(O)c(O)c(O)c2)oc2cc(O)cc(O)c12 | 556.3 | 265.0* | · | ·
Cc1cccc(Nc2ncnc(N)n2)c1 | 293.1 | 540.8* | -2.4 | 0.6
O=C(N/N=C/c1ccc(OCc2ccccc2)cc1)c1cccs1 | 77.9* | -1.6 | -10.6 | 1.4
O=S1(=O)Nc2c(ccc3cccnc23)-c2ccccc21 | 347.7 | + | -16.5 | 1.5
SMILES | T cell HTS | Mot1-301 SUMO | GASC-1 inh | HIF activator
COc1ccc(/C=N\Nc2ccc([N+](=O)[O-])cc2[N+](=O)[O-])c(C(=O)O)c1OC | 378.9 | 7.6 | -9.8 | 0.6
COc1ccc2nc(NC(=O)C3CCN(S(=O)(=O)c4cccnc4)CC3)sc2c1 | 198.2 | -1.8 | -9.5 | -0.1
O=C(O)C1CCC(N2C(=O)c3cccc([N+](=O)[O-])c3C2=O)CC1 (centres undefined) | 234.0 | 5.3 | 16.4 | 0.2
COc1ccc(Br)cc1C(=O)Nc1cccc(-c2nnc(-c3ccco3)o2)c1 | 240.8 | 330.6* | 4.3 | 1.3
O=C(NNC(=O)C1CC(c2cccnc2)=NO1)Nc1ccccc1F (centres undefined) | 347.3 | 8.2 | 3.9 | -1.5
Cc1cc(S(=O)(=O)ON2C(=O)c3ccccc3C2=O)ccc1F | 507.0 | -3.2 | 1.6 | 37.1*
O=C(Nc1ccc(F)cc1)c1ccc(CSc2ccc(Cl)cc2)o1 | 226.5 | -13.5 | -14.7 | -0.2
CCOC(=O)c1c(NC(=O)C2C3C=CC(CC3)C2C(=O)O)sc(C)c1C (centres undefined) | 245.2 | 298.4* | 7.2 | -1.0
COc1cc(/C=N/NS(=O)(=O)c2ccc(Br)cc2)ccc1O | i | -6.7 | -5.3 | -0.2
CCn1ncc(C2=NOC(C(=O)Nc3ccc4c(c3)OCO4)C2)c1C (centres undefined) | 180.9 | 398.0 | 28.4 | 110.2*

Assay outcomes from PubChem BioAssay.
